Screening results (PubChem BioAssay)
Runt-CBFb FRET = inhibitors of RUNX1 Runt–CBFb binding, primary screen, biochemical, FRET, Cerulean-Runt, Venus-CBFb, uHTS | Cerulean-Runt/Venus-CBFb FRET ratio 530/480, 1 h | 0.46% of 220,000 active | inhibition, % at 20 µM | Runt-related transcription factor 1 (Homo sapiens) + Core-binding factor subunit beta … | AID 1496, 2009;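 active = inhibition over about 50% at 20 µM in the single-dose screen, limit read from the data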;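 note: 0% = DMSO wells and 100% = excess unlabeled CBFb competitor control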
Target sequence (Q01196 whole entry, looked up): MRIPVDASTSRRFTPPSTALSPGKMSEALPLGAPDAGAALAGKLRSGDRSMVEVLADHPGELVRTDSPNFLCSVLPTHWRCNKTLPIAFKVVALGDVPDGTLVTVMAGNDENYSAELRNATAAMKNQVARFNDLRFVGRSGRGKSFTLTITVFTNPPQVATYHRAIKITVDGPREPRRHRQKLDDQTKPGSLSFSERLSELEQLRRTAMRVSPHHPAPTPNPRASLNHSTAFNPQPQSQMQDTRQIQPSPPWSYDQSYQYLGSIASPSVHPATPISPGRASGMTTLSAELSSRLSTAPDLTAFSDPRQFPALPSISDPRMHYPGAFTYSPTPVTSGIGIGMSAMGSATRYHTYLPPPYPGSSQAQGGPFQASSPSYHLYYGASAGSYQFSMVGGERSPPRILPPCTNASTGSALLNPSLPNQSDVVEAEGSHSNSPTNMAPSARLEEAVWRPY
Target sequence (Q13951 whole entry, looked up): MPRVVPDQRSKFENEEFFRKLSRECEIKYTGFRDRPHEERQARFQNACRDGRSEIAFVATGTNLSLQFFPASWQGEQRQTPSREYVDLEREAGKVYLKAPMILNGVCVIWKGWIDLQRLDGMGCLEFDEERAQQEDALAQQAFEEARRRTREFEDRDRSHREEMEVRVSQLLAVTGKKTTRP
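Buffer or medium: Tris pH 7.5 buffer with BSA. Assay system: Cerulean-labeled Runt domain protein. Amount: each fluorescent fusion protein 100 nM. Read-out basis: loss of energy transfer signal. Incubation: 1 h compound exposure, room temperature. Probe or stimulus: Venus-CBFb binding partner, 100 nM. Detection: FRET, excitation 422 nm, emission at 530 and 480 nm.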
CaV13 FRET inh = Disruptors of the CACNA1D IQ motif to Ca2+-dependent inactivation inhibitor domain association, primary screening, Förster resonance energy transfer in intact living …; HEK cells, CFP/YFP FRET ICDI-IQ, plate reader, 10 min; percent FRET-ratio fall versus neutral wells; inhibition, % at 12.3 µM; 0.098% of 340,000 active; AID 743397;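 active = mean replicate inhibition of at least 30% and at least 1% of replicates passing that level; inconclusive = only one of the two criteria is met; inactive = neither criterion is met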;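 note: 0% = median of the neutral control wells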
Runt-SMMHC FRET = inhibitors of RUNX1 Runt–CBFb-SMMHC binding, primary screen, biochemical, FRET, Cerulean-Runt, Venus-CBFb-SMMHC, uHTS | 0.74% of 220,000 active | Cerulean-Runt/Venus-CBFb-SMMHC FRET ratio 530/480, 1 h | AID 1434, 2008 | Runt-related transcription factor 1 (Homo sapiens) + Core-binding factor subunit beta … | inhibition, % at 20 µM;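 active = mean inhibition across duplicate retests at 20 µM reaching about 50%, limit read from the data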;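 note: 0% = DMSO wells and 100% = wells with excess untagged CBFb-SMMHC; inhibitors lower the FRET ratio by blocking Runt binding to CBFb-SMMHC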
RanGTP-Impb inh = inhibitors of RanGTP-importin-beta interaction, primary screen, biochemical, FRET, CFP-Ran, YFP-importin-beta, homogeneous; cell-free CFP-Ran/YFP-importin-beta FRET ratio; inhibition, % (test concentration not listed); AID 2216, 2009; Ran GTPase (GTP-bound) - importin-beta complex; 1.1% of 300,000 active;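 active = more than half of the replicate wells show a fall in the fluorescence ratio signal beyond about 16%, limit read from the data, passing the limit was not always enough; inconclusive = exactly half of the replicate wells pass the set limit; inactive = fewer than half of replicates pass the limit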;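 note: 0% = DMSO wells and 100% = Ran loaded with GDP instead of GTP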
* = called active by the depositor; ? = inconclusive; nt = no result shown; + = active, no number. Hits are enriched below; roughly 1.2% of the tested compounds scored in any of these assays.

SMILES | Runt-CBFb FRET | CaV13 FRET inh | Runt-SMMHC FRET | RanGTP-Impb inh
CCCN1CCCCC(NC(=O)c2c(F)cccc2F)C1=O (centres undefined) | nt | -1 | nt | nt
CC(OC(=O)/C(C#N)=C/c1ccc(N(C)C)cc1)C(=O)N(C)c1ccccc1 (centres undefined) | nt | 7 | nt | 92*
O=C(NNc1c2ccccc2nc2ccccc12)c1ccccc1Cl | nt | -3 | nt | 27*
Cn1c(C(=O)O)cc2c(=O)n3ccccc3nc21 | 43 | -3 | 78* | 8
Cc1ccc(S(=O)(=O)N2CCN(CC(=O)N/N=C/C=C/c3ccccc3)CC2)cc1 | -2 | -6 | 6 | -18
CCOCCCn1c(=NC(=O)c2ccco2)c(C(=O)OCC)cc2c(=O)n3cccc(C)c3nc21 | 12 | 10 | 81* | 152*
O=C(O)CCn1c(SCCOc2ccccc2F)nc2ccccc21 | nt | -21 | nt | 0
CCOC(=O)c1c(N)n(-c2ccc(N)cc2)c2nc3ccccc3nc12 | 1 | -6 | 6 | 0
O=C(CCN1C(=O)c2ccccc2C1=O)N1CCN(Cc2ccccc2)CC1 | 1 | -7 | 0 | 10
Cc1cc(NC(=O)Cn2nc(C(F)(F)F)c3c2CCC3)no1 | -1 | nt | -3 | 1
COC(=O)Cc1cc(=O)n2[nH]c(C)nc2n1 | -1 | -4 | 3 | 18*
COc1ccc2cc(C(=O)NCc3ccco3)c(=Nc3ccc(C(=O)O)cc3)oc2c1 | 0 | -5 | 0 | 2
CCCCCn1c(S(=O)(=O)O)nc2ccccc21 | -2 | -5 | 0 | 2
CCCCN1C=C(C(=O)OC)C(c2ccccc2Cl)C(C(=O)OC)=C1 | 30 | + | 92* | 96*
Cc1cccc(CS(=O)(=O)c2ncc(CO)n2C)c1 | nt | -7 | nt | 4
Cc1ccc(Nc2cc(C)c3ccc(O)cc3n2)cc1C | 15 | 4 | 31 | 10
CCOC(=O)C1CCN(c2nc3ccccc3n2CC(=O)c2ccccc2)CC1 | 2 | 4 | -1 | 21*
Cc1ccc(-c2cc(-c3ccc(Cl)cc3)c(C#N)c(N)n2)o1 | 34 | -12 | 33 | 16*
Cc1ccc(N/C=C2/Sc3ccccc3NC2=O)cc1 | 36 | -7 | -8 | -2
Cc1ccccc1-n1c(O)c(/C=C/C=Nc2ccccc2)c(=O)[nH]c1=O | 29 | -5 | 76* | 20*
CCN(c1ccccc1)S(=O)(=O)c1ccc(Cl)c(NC(=O)COC(=O)c2ccc[n+]([O-])c2)c1 | -3 | -2 | -2 | 5
COc1ccc2c(c1)CCc1c(C(=O)Nc3ccn(Cc4ccc(C)cc4)n3)noc1-2 | -2 | -8 | -4 | -5
Cc1nc([N+](=O)[O-])c(Sc2nc3ccc([N+](=O)[O-])cc3[nH]2)n1Cc1ccccc1 | 115* | -16 | 6 | -1
CNc1nc(-c2ccccc2)[n+](-c2ccc(C)cc2)s1 | 10 | -8 | 56* | -1
Cc1ccccc1-n1c(=O)c(C#N)cc2c(=O)n3ccccc3nc21 | 19 | 9 | 59* | 128*
SMILES | Runt-CBFb FRET | CaV13 FRET inh | Runt-SMMHC FRET | RanGTP-Impb inh
CCCCNC(=O)C[C@H]1C[C@@]2(C(=O)OC)C(=C[C@H](C3CCCC3)O[C@@H]2C)N(Cc2ccccc2)C1=O | nt | -8 | nt | nt
Cc1ccc2nc3c(cc(C(=O)NC4CCCCC4)c(=N)n3C3CCCCC3)c(=O)n2c1 | nt | 16 | nt | 182*
COc1cc2c(cc1OC)CN(CC(O)c1ccccc1)CC2 (centres undefined) | nt | -3 | nt | 27*
O=c1[nH]c(NCCO)c(N=Cc2ccccc2)c(=O)[nH]1 | nt | 28 | nt | 164*
CC(=O)NC(Cc1ccccc1F)C(=O)NC1CCN(C(=O)Nc2ccc(C)cc2)CC1 (centres undefined) | nt | -5 | nt | 1
Cc1cc(N2C(=O)c3ccc(C(=O)Nc4ccc(CC(=O)O)cc4)cc3C2=O)no1 | nt | -6 | nt | 3
O=C(NCc1ccco1)c1cc2ccccc2o1 | -3 | nt | 2 | -1
COc1ccc(CCC(=O)NNC(=S)NCc2ccc(F)cc2)cc1 | -1 | -8 | -4 | 23*
COc1ccc(-c2noc(CCC(=O)N3CCN(c4ccc(Br)cc4)CC3)n2)cc1 | nt | -9 | nt | nt
Nn1cnc2c(c1=O)C1(CCCCC1)Cc1ccccc1-2 | -2 | -19 | -4 | 26*
Cc1cc(=O)oc2c(C)c(OCC(=O)NCCCN3CCOCC3)ccc12 | nt | -3 | nt | 2
CC1CCc2[nH]c3ccc(C(=O)NCCCOC(C)C)cc3c2C1 (centres undefined) | 0 | -19 | 8 | 22*
Cc1ccc(C2C3CSCC=C3C(C#N)=C(N)C2(C#N)C#N)cc1 (centres undefined) | -5 | -9 | -23 | 16*
CC(C)NC(=O)OC[C@@H]1CSCCS(=O)(=O)N1 | nt | -5 | nt | nt
COc1ccc(CCNC2CC(=O)N(CCc3ccccc3)C2=O)cc1OC (centres undefined) | 1 | -5 | -2 | ?
Nc1c(C(=O)NCc2ccc(F)cc2)c2nc3ccccc3nc2n1CCCN1CCOCC1 | 12 | -2 | 81* | 87*
CNCc1ccccc1Sc1ccc(OC)c(OC)c1 | 0 | nt | 2 | 2
CC(C)(CNC(=O)CC1C(=O)NCCN1Cc1cccc(F)c1F)N1CCOCC1 (centres undefined) | nt | -7 | nt | 2
O=c1[nH]c2cc3c(cc2cc1CN(CCc1ccccc1)Cc1nnnn1CC1CCCO1)OCO3 (centres undefined) | -92 | -8 | 62* | -75
CCc1ccc(-c2cn3nc(-c4ccccc4)cnc3n2)cc1 | 2 | -24 | 12 | 21*
CCCCN1C(=O)Cc2c1nc(N)c1c(N)nc(N(CCC)CCC)c(C#N)c21 | 103* | -5 | -2 | 3
Cc1cccc(N2CCN(C(=S)c3ccc([N+](=O)[O-])cc3)CC2)c1 | 46 | -19 | 14 | 0
COc1cccc(-c2c3c([nH]c(=O)c2C#N)CCc2cc(OC)ccc2-3)c1 | 89* | nt | 80* | 94*
CCOC1=C2[C@@H](CN(S(=O)(=O)c3ccccc3C)[C@H]2c2ccc(Cl)cc2)[C@H]2C(=O)NC(=O)[C@H]2C1 | nt | -6 | nt | nt
CC(C)COc1ccc(/C=C2/Sc3ccccc3C2=O)cc1 | -12 | 0 | -34 | 43*
CCOC(=O)CN1C(=O)N(c2ccc(OC)cc2)[C@H]2CC3c4ccccc4C[C@]3(C)[C@@H](C(=O)N(C)C3CCCCC3)C[C@H]21 (some centres undefined) | nt | -4 | nt | nt
